Values joined by “and” are separate entries in the source; they are usually repeats but may differ in a detail not shown here. Equal values may be shown once. Read-outs that look alike come from different tables or passages of the source.
Key:
human KIAA1363 [1] = biological target: T1, human KIAA1363 (Homo sapiens, UniProt Q6PIU2); assay type: biochemical; settings: data not shown
T1 sequence (Q6PIU2 1-416 isoform Q6PIU2-2): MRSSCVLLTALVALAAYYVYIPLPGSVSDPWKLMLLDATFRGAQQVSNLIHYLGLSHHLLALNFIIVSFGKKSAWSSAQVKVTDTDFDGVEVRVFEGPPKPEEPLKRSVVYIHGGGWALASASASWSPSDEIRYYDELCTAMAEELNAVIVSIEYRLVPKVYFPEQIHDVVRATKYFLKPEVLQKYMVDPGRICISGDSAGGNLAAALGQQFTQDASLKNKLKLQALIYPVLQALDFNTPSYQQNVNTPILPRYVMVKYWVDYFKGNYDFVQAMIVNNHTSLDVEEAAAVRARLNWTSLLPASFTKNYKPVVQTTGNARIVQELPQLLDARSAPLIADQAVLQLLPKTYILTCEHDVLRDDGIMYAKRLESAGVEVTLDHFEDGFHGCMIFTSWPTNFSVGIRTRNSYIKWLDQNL

human KIAA1363 [2] = biological target: T1, human KIAA1363; assay type: biochemical; settings: for kreact (calculated reactivation rate constant): calculated with Eqn. 7 / kinact ratio
recombinant PON1^Q192 = recombinant PON1^Q192 ref 30; cited from earlier work
human CES1 = biological target: T2, human CES1 (Homo sapiens, UniProt P23141); assay type: biochemical; settings: for kinact/Ki (bimolecular rate constant): linear fit
T2 sequence (P23141 18-566 isoform P23141-3 limits assumed): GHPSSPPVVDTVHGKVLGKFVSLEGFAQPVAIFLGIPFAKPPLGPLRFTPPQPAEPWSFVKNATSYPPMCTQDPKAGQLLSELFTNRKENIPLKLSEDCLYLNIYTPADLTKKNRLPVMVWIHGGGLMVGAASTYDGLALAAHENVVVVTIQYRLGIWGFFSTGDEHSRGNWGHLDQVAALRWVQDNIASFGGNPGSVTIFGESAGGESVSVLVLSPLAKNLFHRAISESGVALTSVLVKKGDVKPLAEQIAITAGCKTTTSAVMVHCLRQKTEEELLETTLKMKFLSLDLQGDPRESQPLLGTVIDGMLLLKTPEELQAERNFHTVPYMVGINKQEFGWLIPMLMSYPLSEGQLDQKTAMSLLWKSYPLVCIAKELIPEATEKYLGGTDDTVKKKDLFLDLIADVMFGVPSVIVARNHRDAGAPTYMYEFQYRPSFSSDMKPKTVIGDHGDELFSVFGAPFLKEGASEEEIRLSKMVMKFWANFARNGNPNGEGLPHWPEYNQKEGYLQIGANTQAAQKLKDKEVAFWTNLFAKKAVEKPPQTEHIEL
Procedure, shortened: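 Oxon at various concentrations plus 4-MUBA (250 μM) prewarmed 5 min at 37°C. Lysate (0.1 mg/ml final) then starts the reaction. 4-Methylumbelliferone fluorescence ([…]) is followed 45 min, with the mock-lysate signal subtracted. Curves are fit to a single exponential without reactivation to give kobs per concentration. Ki′ is substrate-corrected (Km 227 μM).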

recombinant CES1 = recombinant CES1 ref 7; cited from earlier work
[3] = tested on: KIAA1363 in mouse brain membranes; settings: 1 nM [3H]-CPO, cited from earlier work
[4] = tested on: KIAA1363 in mouse brain membranes; settings: cited from earlier work
human KIAA1363 [5] = biological target: T1, human KIAA1363; assay: Reactivation of oxon-inhibited KIAA1363 activity after 100-fold dilution; assay type: biochemical; settings: CPO 1 μM 15 min, diluted 100-fold, up to 60 min at 37°C
Procedure, shortened: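 KIAA1363-transfected COS-7 lysate (1 mg/ml protein, 50 mM Tris-HCl pH 7.4) preincubated 15 min at 37°C with 1 μM oxon in ethanol (2% v/v), or ethanol alone as control. Reactions are diluted 1:100 in the same buffer and incubated 60 min at 37°C. Aliquots are taken every 10 min to assay residual 4-MUBA hydrolysis by fluorescence.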

recombinant PON1^R192 = recombinant PON1^R192 ref 30; cited from earlier work
[6] = means of 2–4 independent experiments

## CCCCCCCC/C=C\CCCCCCCC(=O)O[C@H]1CC[C@@]2(C)C(=CC[C@H]3[C@@H]4CC[C@H]([C@H](C)CCCC(C)C)[C@@]4(C)CC[C@@H]32)C1 [cholesteryl oleate]
Human KIAA1363 [1]
  hydrolysis by KIAA1363: could not detect any activity

## CCOP(=O)(OCC)Oc1nc(Cl)c(Cl)cc1Cl [CPO, O,O′-Diethyl 3,5,6-trichloro-2-pyridyl phosphate]
Human KIAA1363 [2]
  corrected kinact/Ki, fold higher than for PO: ~ 10 fold
  kinact/Ki (corrected bimolecular rate constant): 4.4(±0.4) × 10^6 s^−1M^−1
  ratio kinact/kreact (phosphorylation/dephosphorylation): 16
  kreact (calculated reactivation rate constant): 0.0004 s⁻¹ and 0.00043 ± 0.00019 s⁻¹
Human KIAA1363 [2]; [6]
  kinact: 0.0069 ± 0.0007 s⁻¹
Human KIAA1363 [2]; representative graph Fig. 6A
  kinact: 0.0062 s⁻¹
Recombinant PON1^Q192
  catalytic efficiency for hydrolysis of CPO: 90000 M⁻¹ s⁻¹
Human CES1
  kinact/Ki (bimolecular rate constant): 6.7(±4.2) × 10^6 s^−1M^−1
Human CES1; representative graph Fig. 6B, assuming Ki ≫ [I]
  kinact/Ki: 2.5 × 10^6 s^−1M^−1
Recombinant CES1
  kinact/Ki: ~ 10^7 s^−1M^−1
[3]; 5 min ref 10
  added CPO covalently bound to KIAA1363: 48 mol %
  added CPO present as diethylphosphoryl (non-aged) adduct: 44 mol %
  added CPO present as monoethylphosphoryl (aged) adduct: 4 mol %
[3]; 60 min ref 10
  CPO completely hydrolyzed to trichloropyridinol and diethylphosphate: 75 mol %
  added CPO as covalent phosphoryl adduct on KIAA1363: 25 mol %
  added CPO present as diethylphosphoryl adduct: 13 mol %
  added CPO present as monoethylphosphoryl adduct: 12 mol %
[4]; 1 nM CPO, 60 min ref 9
  hydrolysis (turnover) of CPO by KIAA1363: 100%
[4]; 60 min incubation ref 9
  hydrolysis of CPO by KIAA1363: hydrolyzed completely
[4]; 60 min incubation ref 10
  hydrolysis of 1 nM [3H]-CPO by brain membranes from wildtype mice: completely hydrolyzed
Human KIAA1363 [5]
  kreact determined by dilution approach: 0.00038 s⁻¹
Recombinant PON1^R192
  catalytic efficiency for hydrolysis of CPO: 150000 M⁻¹ s⁻¹

## CCOP(=O)(OCC)Oc1ccc([N+](=O)[O-])cc1 [PO, O,O′-diethyl p-nitrophenyl phosphate]
Human KIAA1363 [2]
  kinact, fold lower than kinact for CPO: 7.5 fold
  kinact/Ki (corrected bimolecular rate constant): 0.4 × 10^6 s^−1M^−1
  ratio kinact/kreact (phosphorylation/dephosphorylation): 3.4
  kreact (calculated reactivation rate constant): 0.0003 s⁻¹
Human KIAA1363 [2]; [6]
  kinact: 0.00092 s⁻¹
Human CES1
  kinact/Ki (bimolecular rate constant): 1.5 × 10^6 s^−1M^−1

## CCCCCCCC/C=C\CCCCCCCC(=O)Oc1ccc2c(C)cc(=O)oc2c1 [4-methylumbelliferyl oleate]
Human KIAA1363 [1]
  hydrolysis by KIAA1363: could not detect any activity
